Assay results as given in ChEMBL document CHEMBL1124479, “N-[(arylmethoxy)phenyl] and N-[(arylmethoxy)naphthyl] sulfonamides: potent orally active leukotriene D4 antagonists of novel structure” (J Med Chem, 1989).

What was measured:
Cavia porcellus [1] = experiment: Inhibition of Leukotriene D4 induced bronchoconstriction in guinea pig by 50 mg/kg i.d.; conditions: at 50 mg/kg
Cavia porcellus [2] = experiment: Inhibition of Leukotriene D4 induced bronchoconstriction when compound was administered intraduodenally at a dose of 25 mg/kg in guinea pig
Cavia porcellus [3] = experiment: Inhibition of ovalbumin-induced bronchoconstriction when compound was administered intraduodenally at a dose of 50 mg/kg in guinea pig; type: functional; conditions: route intraduodenal
Method in brief: (§1)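 Single-dose screen in guinea pigs, with n animals per group. Significance versus control used a two-tailed Student's t test (p < 0.05), or one-way ANOVA with contrasts based on each treatment's difference from its own control mean.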

Cavia porcellus [4] = experiment: Inhibition of Leukotriene D4 induced bronchoconstriction when compound was administered perorally at a dose of 50 mg/kg in guinea pig; type: functional; conditions: route oral
Method in brief: as §1

Row | inhibition (Cavia porcellus [1]) [%] | inhibition (Cavia porcellus [2]) [%] | Structure (SMILES) | other results
1 | 30 | – | CCCCS(=O)(=O)Nc1cccc(OCc2ccc3ccccc3n2)c1 | –
2 | – | 58 | O=C(O)CS(=O)(=O)Nc1cccc(OCc2ccc3ccccc3n2)c1 | –
3 | 2 | – | CCCCS(=O)(=O)Nc1cccc(OCc2nc3ccccc3n2C)c1 | inhibition in vivo at 50 mg/kg (Cavia porcellus [3]): 8%
4 | 4 | – | CCCS(=O)(=O)N(c1cccc(OCc2ccc3ccccc3n2)c1)S(=O)(=O)CCC | –
5 | 38 | – | CCCS(=O)(=O)N(c1cccc(OCc2nc3ccccc3s2)c1)S(=O)(=O)CCC | –
6 | -6 | – | CCS(=O)(=O)Nc1cccc2ccc(OCc3ccc4ccccc4n3)cc12 | –
7 | – | 14 | O=S(=O)(NCCc1cccc(OCc2ccc3ccccc3n2)c1)C(F)(F)F | –
8 | – | 24 | O=S(=O)(Nc1ccccc1OCc1ccc2ccccc2n1)C(F)(F)F | –
9 | – | 28 | O=S(=O)(Nc1ccc(OCc2ccc3ccccc3n2)cc1)C(F)(F)F | –
10 | – | 11 | O=S(=O)(Nc1cccc(Oc2ccccn2)c1)C(F)(F)F | –
11 | – | 94 | O=S(=O)(Nc1cccc(OCc2nc3ccccc3s2)c1)C(F)(F)F | –
12 | – | 10 | Cc1ccc(S(=O)(=O)Nc2cccc(SCc3ccc4ccccc4n3)c2)cc1 | –
13 | 60 | – | CS(=O)(=O)Nc1cccc(OCc2nc3ccccc3s2)c1 | inhibition in vivo at 50 mg/kg (Cavia porcellus [3]): 44%
14 | – | 0 | O=C(O)c1ccc(S(=O)(=O)Nc2cccc(OCc3ccc4ccccc4n3)c2)cc1 | –
15 | – | 78 | O=C1CS(=O)(=O)Nc2cc(OCc3ccc4ccccc4n3)ccc21 | inhibition in vivo at 50 mg/kg (Cavia porcellus [4]): 3%
16 | – | 13 | CCS(=O)(=O)Nc1cccc(OCc2cc3ccccc3s2)c1 | inhibition in vivo at 50 mg/kg (Cavia porcellus [3]): 4%
17 | 28 | – | CCS(=O)(=O)Nc1ccc2ccc(OCc3ccc4ccccc4c3)cc2c1 | –
18 | 27 | – | CCS(=O)(=O)Nc1ccc2ccc(OCc3nc4ccccc4s3)cc2c1 | –
19 | – | 28 | CS(=O)(=O)Nc1ccc([N+](=O)[O-])cc1OCc1ccc2ccccc2n1 | –
